Shown are actives, neighbours in structure and some others; about 5.2% of the full set was active somewhere.
PfM18AAP inh = PfM18AAP enzyme inhibition; recombinant PfM18AAP, H-Glu-NHMec fluorogenic cleavage; inhibition, % at 7.35 µM; 290,000 tested, 1.2% active;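 active = inhibition above the campaign mean inhibition over all tested compounds plus 3 SD, cut at about 28% in these data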;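 note: 0% = plate median of test compound wells and 100% = 2 mM ZnCl2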
HCV NS3 hel inh = HCV NS3 helicase inhibition | AID 1800 | 290,000 tested, 0.56% active | NS3 helicase DNA unwinding, Cy5 molecular beacon fluorescence | inhibition, % at 10.9 µM;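 active = inhibition above the mean of all tested compounds plus 3 SD, set per campaign, cut at about 35% in these data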;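 note: 0% = DMSO wells and 100% = thioflavine S control wells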
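System: HCV NS3 helicase fragment; control set: DMSO and thioflavine S; technique: Cy5 fluorescence at 0 and 60 min, beacon hairpin quenching; reagent: beacon DNA duplex substrate plus ATP; replicates: singlicate; schedule: 1 h reaction at 25 °C, ATP-initiated; medium: MOPS buffer pH 6.5 with MgCl2, DTT, Tween20, BSA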
ZTA DNA inh = counter-screen for EBNA-1 inhibitors: inhibitors of Epstein-Barr virus ZTA | ZTA-DNA binding, fluorescence polarization | inhibition, % at 11 µM | 320,000 tested, 0.15% active | AID 2234; in the data active = inhibition above about 33%
Target sequence (P03206 whole entry, looked up): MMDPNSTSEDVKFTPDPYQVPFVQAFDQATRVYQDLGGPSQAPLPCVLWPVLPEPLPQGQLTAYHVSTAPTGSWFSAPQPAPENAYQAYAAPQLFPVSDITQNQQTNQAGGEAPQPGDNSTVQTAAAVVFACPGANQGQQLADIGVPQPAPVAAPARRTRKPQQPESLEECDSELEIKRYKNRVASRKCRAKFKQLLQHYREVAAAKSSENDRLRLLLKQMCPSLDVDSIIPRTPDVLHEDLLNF
ALR H2O2 inh = blocks human ALR sulfhydryl oxidase activity; inhibition, % (no concentration beside the values); P55789; 290,000 tested, 3.8% active; purified ALR, DTT oxidation, H2O2 HRP-luminol luminescence;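 active = mean replicate inhibition above about 79%, with every replicate also reaching it, limit read from the data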
Target sequence (P55789 whole entry, looked up): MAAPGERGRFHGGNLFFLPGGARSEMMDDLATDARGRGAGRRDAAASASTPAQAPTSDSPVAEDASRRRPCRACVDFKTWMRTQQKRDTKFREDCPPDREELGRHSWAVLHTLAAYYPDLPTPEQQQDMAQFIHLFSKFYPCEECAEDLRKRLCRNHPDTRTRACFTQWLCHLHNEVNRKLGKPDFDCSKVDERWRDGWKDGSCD
core dimer inh = HCV core protein dimerization inhibition. TR-FRET GST/Flag-core106 dimerization, 1536-well. inhibition, % at 5 µM. 300,000 tested, 0.33% active. AID 1899;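 active = inhibition above the mean of all tested compounds plus 3 SD, set per screening campaign, cut at about 45% in these data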
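System: GST-tagged and Flag-tagged HCV core protein residues 1-106 / Input: core106 proteins, GST 13.5 nM and Flag 17 nM / Buffer or medium: KF-containing HEPES buffer, pH 7.45, DTT, CHAPS, BSA / Probe or stimulus: Eu-anti-GST and XL665-anti-Flag labelled anti-tag antibodies / Schedule: 4 h, 22.5 °C incubation / Technique: TR-FRET 671 and 617 nm emission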
EBNA-1 inhibitor = blocks EBNA-1 binding to DNA | EBNA-1 DNA binding, fluorescence polarization | inhibition, % at 14.8 µM | 300,000 tested, 0.34% active; in the data active = inhibition above about 28%
Active calls of the source: *; . = no result given.

SMILES	PfM18AAP inh	HCV NS3 hel inh	ZTA DNA inh	ALR H2O2 inh	core dimer inh	EBNA-1 inhibitor
CC(C)c1ccc(NC(=O)CSc2nc3ncccc3[nH]2)cc1	-2	-7	1	55	0	-1
O=C(O)c1ccc(/C=N/Nc2nc3ccccc3[nH]2)cc1	14	27	6	11	-12	-6
COc1ccc(CCC(=O)Nc2ncc(C)s2)cc1	4	1	-7	-9	-16	-2
COc1ccc(C)cc1NC(=O)c1cc2c(CO)cnc(C)c2oc1=N	-2	6	-6	86*	-3	11
Cc1ccc(C(=O)OCC(=O)NNC(=O)c2cccs2)c(O)c1	.	.	16	4	-2	6
CN(C)c1ccc(NC(=O)CCN2C(=O)c3cccc([N+](=O)[O-])c3C2=O)cc1	13	30	-5	100*	-3	-6
Cc1ccc(OC(=S)Nc2ccc(F)cc2)cc1	-9	0	8	13	2	1
CC(C)c1nc2ccccn2c1NC1CCCCC1	-4	-2	10	.	6	6
Cc1ccc(C)c(NCc2n[nH]c(=S)n2-c2ccccc2)c1	16	0	-10	86*	-3	-3
O=C(CN1C(=O)/C(=C/c2cccc(Br)c2)SC1=S)Nc1cccnc1	27	13	-17	-4	12	-1
CC(C)(C)C1CCC(=NNC(=O)C(=O)NC2CCCCC2)CC1 (stereo not given)	-1	9	4	-6	5	7
Oc1[nH]c2ccccc2c1C1=NCCCCC1	-3	5	-11	93*	-13	-7
Cc1cccc(N/N=C/c2ccncc2)c1	0	-13	4	99*	-12	10
CCOC(=O)c1c(OCC)[nH]c2ccc(O)cc12	0	-5	-17	87*	-8	-23
O=[N+]([O-])c1cccc(Cl)c1NCCNc1ncc(C(F)(F)F)cc1Cl	7	-6	-6	100*	-8	4
Cc1ccc(/C=N/Nc2ccc(C(=O)O)cc2)s1	17	33	6	99*	-15	-4
COc1ccc(OCC(=O)Nc2cc(OC)ccc2N2CCCCC2)cc1	1	-16	-4	1	1	-1
C[C@H](CO)N1C[C@H](C)[C@@H](CN(C)S(=O)(=O)c2cccs2)Oc2ccc(NS(=O)(=O)c3ccccc3)cc2C1=O	.	.	.	0	.	.
COc1ccc(OC)c(NC(=O)CN(c2ccc(C(C)C)cc2)S(=O)(=O)c2c(C)noc2C)c1	-8	-14	-2	95*	2	11
C=CCn1c(SCC(=O)c2ccc(O)c(O)c2)nnc1-c1cccc(OC)c1	.	.	-14	99*	.	.
Nc1ccc(-c2nc3cc(N)ccc3o2)cc1	2	-7	-2	93*	-6	-3
COc1cccc(C(C2=C(O)CC(C)(C)CC2=O)C2C(=O)CC(C)(C)CC2=O)c1 (stereo not given)	-13	1	-1	98*	-4	-10
O=C(CSc1nc2ccccc2s1)Nc1cc(C(=O)O)cc(C(=O)O)c1	26	7	-4	99*	4	-9
CCN1CCN(C(=O)CS(=O)Cc2nc(-c3cccc(C)c3)oc2C)CC1 (stereo not given)	-4	-6	0	99*	11	1
O=C(NCc1ccc(Cl)cc1)C1CCCCN1S(=O)(=O)c1ccccc1 (stereo not given)	-2	-11	-9	3	-2	2
SMILES	PfM18AAP inh	HCV NS3 hel inh	ZTA DNA inh	ALR H2O2 inh	core dimer inh	EBNA-1 inhibitor
Cc1cccc(-n2c(O)c(/C=N/NC(=O)c3ccccc3Cl)c3ccccc3c2=O)n1	15	5	19	96*	-9	14
Oc1cccc(Nc2nc(-c3ccccc3Cl)nc3ccccc23)c1	4	-18	8	88*	14	-4
COc1cccc(NC(=O)n2ncc3c(C)cccc32)c1	4	5	14	-5	-2	12
O=S(=O)(c1cccc(-c2csc(-c3cccnc3)n2)c1)N1CCCCC1	-10	-7	0	98*	18	-4
COc1ccc(N2CCN(C(=O)c3ccc(SC)cc3OC)CC2)cc1	6	-4	0	85*	11	14
Cc1ccc(C2C(C#N)=C(N)SC(N)=C2C#N)o1	-1	11	9	19	46*	0
CCOc1ccc(OCc2ccc(C(=O)N/N=C(\C)c3ccccn3)cc2)cc1	4	0	-3	-12	9	-4
Cc1ccc(C)c(NC(=O)COC(=O)CNC(=O)C2CCCCC2)c1	.	.	-9	.	.	.
CCCCC(=O)NNC(=O)N1c2ccccc2Sc2ccccc21	6	7	15	99*	3	21
Cc1ccc(OCC(=O)Sc2ccc(C)cc2)cc1	5	1	-19	100*	-6	-12
COc1ccccc1CCNC(C)CCc1ccc(O)cc1 (stereo not given)	0	10	-13	32	-19	-3
COc1cc(/C=C(/NC(=O)c2ccccc2)C(=O)Nc2ccc(O)cc2)c([N+](=O)[O-])cc1OC	8	3	-21	99*	-3	-12
CCN1CCN(Cc2c(O)ccc3c2O/C(=C\C=C\c2ccccc2)C3=O)CC1	6	36*	-1	-2	5	-10
COc1cccc(Nc2c(F)c(OC)c(F)c(F)c2C(=O)O)c1	3	6	3	21	-5	1
CCc1nnc(NC(=O)C2Cc3ccccc3CN2S(=O)(=O)c2cccs2)s1 (stereo not given)	3	-3	15	-4	59*	1
O=C(NCCN1CCC(Cc2ccccc2)CC1)C1CCCN(S(=O)(=O)c2cnc[nH]2)C1 (stereo not given)	-4	10	4	-44	7	3
Cc1ccc(-n2[nH]c(C)c(C=Nc3ccc4[nH]c(=O)[nH]c4c3)c2=O)cc1	-36	17	-8	7	-8	3
Cc1ccc(CN(C)CCc2ccccn2)cc1	3	-8	-12	96*	-2	6
COc1ccc(Cl)cc1S(=O)(=O)NCc1ccncc1	-6	-12	-34	-5	-10	4
O=C(CSc1nc2ccc(NC(=O)c3ccccc3C(=O)O)cc2s1)Nc1c(Cl)cccc1Cl	12	-1	9	.	1	-13
Cc1cc(C)nc(SCc2ccc(C(=O)N/N=C/c3ccccc3C(=O)O)cc2)n1	5	0	10	91*	0	-15
C=CCN1C(=O)CSC1=Nc1ccc(O)cc1	4	1	-11	99*	-3	-2
Cc1ccc(Sc2c([N+](=O)[O-])ncn2C)cc1	2	-4	13	98*	0	10

Assay outcomes (PubChem)
